We go through seven molecules from ChEMBL document CHEMBL3045051 (Med Chem Res, 2011).

The subject of experiment [1] is Radical scavenging activity. Description: Antioxidant activity assessed as DPPH radical scavenging activity at 1 X 10^-4 M after 60 min. Type of experiment: functional. Summed up: (§1)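 Test compound was mixed with DPPH (0.05 and 0.1 mM) in ethanol. Absorbance at 517 nm was read after 20 and 60 min and compared with the NDGA standard, with ethanol as control. Each experiment was run at least in triplicate, and the SD of absorbance was <10% of the mean.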

The subject of a further experiment is Influenza A virus. Description: Antiviral activity against Unidentified Influenza A virus (H1N2) infected MDCK cells assessed as inhibition of virus-induced cytopathicity. Type of experiment: functional, organism-based.
Experiment [2] addresses T1, Seed linoleate 13S-lipoxygenase-1 (Glycine max) (UniProt P08170).
T1 sequence (whole entry): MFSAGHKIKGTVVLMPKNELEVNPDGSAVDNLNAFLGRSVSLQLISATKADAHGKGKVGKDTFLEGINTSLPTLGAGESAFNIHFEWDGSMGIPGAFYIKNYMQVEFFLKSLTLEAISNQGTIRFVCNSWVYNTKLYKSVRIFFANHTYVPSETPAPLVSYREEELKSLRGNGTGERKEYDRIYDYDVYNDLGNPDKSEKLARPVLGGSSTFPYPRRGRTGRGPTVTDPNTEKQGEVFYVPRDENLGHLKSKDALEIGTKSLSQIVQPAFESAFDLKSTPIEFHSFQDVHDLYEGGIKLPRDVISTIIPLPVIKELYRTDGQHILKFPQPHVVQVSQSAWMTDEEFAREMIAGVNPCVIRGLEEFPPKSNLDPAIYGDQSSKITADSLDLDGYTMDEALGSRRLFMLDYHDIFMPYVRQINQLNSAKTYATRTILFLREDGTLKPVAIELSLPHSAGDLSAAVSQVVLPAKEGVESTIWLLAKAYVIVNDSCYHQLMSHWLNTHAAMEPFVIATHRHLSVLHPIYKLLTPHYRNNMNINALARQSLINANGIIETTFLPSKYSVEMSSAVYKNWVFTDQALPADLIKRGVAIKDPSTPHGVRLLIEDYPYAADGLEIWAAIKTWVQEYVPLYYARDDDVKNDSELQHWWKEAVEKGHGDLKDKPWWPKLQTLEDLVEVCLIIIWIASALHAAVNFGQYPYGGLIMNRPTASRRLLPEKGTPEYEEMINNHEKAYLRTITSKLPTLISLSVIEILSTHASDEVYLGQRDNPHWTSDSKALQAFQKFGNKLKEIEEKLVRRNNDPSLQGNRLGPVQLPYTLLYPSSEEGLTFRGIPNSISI
Description: Inhibition of Glycine max (soybean) lipoxygenase using sodium linoleate as substrate at 1 X 10^-4.

A short description of experiment [3]: Antioxidant activity assessed as inhibition of AAPH-induced lipid peroxidation at 1 X 10^-5 M. The class given is functional.
A further experiment deals with Human respirovirus 3. Put plainly: Antiviral activity against Human parainfluenza virus 3 infected Vero cells assessed as inhibition of virus-induced cytopathicity. Type of experiment: functional, organism-based. Summed up:
(§2)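 Confluent monolayers (feline kidney Crandell, Vero, HEL or HeLa, as named for each virus) were infected with 100 CCID50 of virus and allowed to adsorb for 1 h. Unbound virus was then removed, and cultures were incubated with test compound in serial dilutions (200, 40, 8 … µM). Cytopathicity was scored once untreated infected controls reached complete cytopathic effect.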

Experiment [4] deals with Radical scavenging activity. Description: Antioxidant activity assessed as DPPH radical scavenging activity at 5 X 10^-5 M after 60 min. The class given is functional. Summed up: as §1
Background: DPPH is a stable violet radical that fades when it is reduced.

The subject of experiment [5] is Mammalian orthoreovirus 1. Put plainly: Antiviral activity against Mammalian orthoreovirus 1 infected VERO cells assessed as inhibition of virus-induced cytopathicity. Type of experiment: functional, organism-based. Summed up:
as §2
In general terms: Damage to the host cells serves as the signal in cytopathic effect assays.

Experiment [6] deals with Radical scavenging activity. Put plainly: Antioxidant activity assessed as DPPH radical scavenging activity at 1 X 10^-4 M after 20 min. Type of experiment: functional. An outline of the steps:
as §1

The subject of experiment [7] is Respiratory syncytial virus. Put plainly: Antiviral activity against Respiratory syncytial virus infected human HeLa cells assessed as inhibition of virus-induced cytopathicity. The class given is functional, organism-based. Summed up: as §2
For another experiment, the system named is Human alphaherpesvirus 1. Description: Antiviral activity against […] 1 KOS infected in human HEL cells assessed as inhibition of virus-induced cytopathicity. Type of experiment: functional, organism-based. Summed up:
as §2

In experiment [8] the test system is Vesicular stomatitis virus. Description: Antiviral activity against Vesicular stomatitis virus infected HEL cells assessed as inhibition of virus-induced cytopathicity. The class given is functional, organism-based.
The subject of the next experiment is Sindbis virus. Put plainly: Antiviral activity against Sindbis virus infected Hela cells assessed as inhibition of virus-induced cytopathicity. The class given is functional, organism-based.
For experiment [9], the system named is Radical scavenging activity. Put plainly: Antioxidant activity assessed as DPPH radical scavenging activity at 5 X 10^-5 M after 20 min. Type of experiment: functional. Summed up: as §1
In a further experiment the test system is Feline coronavirus. Description: Antiviral activity against Feline coronavirus infected feline kidney crandell cells assessed as inhibition of virus-induced cytopathicity. Type of experiment: functional, organism-based. An outline of the steps:
as §2

A further experiment has as its system Vaccinia virus. Put plainly: Antiviral activity against Vaccinia virus infected human HEL cells assessed as inhibition of virus-induced cytopathicity. The class given is functional, organism-based. The following applies: Orthopoxvirus vaccinia.
A further experiment relates to Punta Toro virus. Description: Antiviral activity against Punta Toro virus infected Hela cells assessed as inhibition of virus-induced cytopathicity. Type of experiment: functional, organism-based.
Experiment [10] deals with Coxsackievirus B4. Description: Antiviral activity against Human coxsackievirus B4 infected human HeLa cells assessed as inhibition of virus-induced cytopathicity. The class given is functional, organism-based. Summed up:
as §2

Experiment [11] can be described thus: Antioxidant activity assessed as inhibition of AAPH-induced lipid peroxidation at 1 X 10^-4 M. The class given is functional.
Experiment [12] deals with Vesicular stomatitis virus. Description: Antiviral activity against Vesicular stomatitis virus infected Hela cells assessed as inhibition of virus-induced cytopathicity. The class given is functional, organism-based.
For the next experiment, the system named is Human alphaherpesvirus 2. Put plainly: Antiviral activity against Human herpesvirus 2 strain G infected human HEL cells assessed as inhibition of virus-induced cytopathicity. The class given is functional, organism-based. Summed up:
as §2

Experiment [13] deals with Coxsackievirus B4. Put plainly: Antiviral activity against Human coxsackievirus B4 infected VERO cells assessed as inhibition of virus-induced cytopathicity. The class given is functional, organism-based. Summed up: as §2

The structures appear in SMILES notation. Active and inactive are the calls of the source. No cut-off for these calls is given here.

`CONC(=O)OC(c1ccccc1)c1cccc(C(C)C(=O)NOC)c1` (stereo not drawn): the inhibition turned out to be 3.2% in experiment [1]; 26.9% in experiment [2]; 2.5% in experiment [3]; 4.1% in [4]; 1.8% in experiment [6]; 61% in experiment [11]. For the same molecule, the outcome (in the experiment with Influenza A virus; with Influenza A virus (H1N1); in the experiment with Human respirovirus 3; in experiment [5]; in experiment [7]; in the experiment on Human alphaherpesvirus 1) was inactive. The outcome (in [8]; with Sindbis virus; in the experiment on Feline coronavirus; with Vaccinia virus; in the experiment on Punta Toro virus; in the experiment on Coxsackievirus B4 [10]) was inactive. Moreover, the result (in [12]; in the experiment with Human alphaherpesvirus 2; in the experiment with Coxsackievirus B4 [13]) was inactive. Further, the inhibition entry in experiment [9] was “inactive”.

`O=C(O)/C=C/c1ccc(O)c(O)c1`: the outcome (in the experiment on Influenza A virus; with Influenza A virus (H1N1); with Human respirovirus 3; in experiment [5]; in experiment [7]; with Human alphaherpesvirus 1) was inactive. Besides, the outcome (in [8]; in the experiment with Sindbis virus; in the experiment with Feline coronavirus; in the experiment on Vaccinia virus; with Punta Toro virus; in the experiment with Coxsackievirus B4 [10]) was inactive. The result (in experiment [12]; with Human alphaherpesvirus 2; with Coxsackievirus B4 [13]) was inactive.

With `CCONC(=O)OC(c1ccccc1)c1cccc(C(C)C(=O)NOCC)c1` (stereo not drawn), the inhibition came out at 1.1% in experiment [1]; 22.3% in experiment [2]; 3.7% in [4]; 2.3% in [6]; 2.5% in experiment [9]; 54.5% in experiment [11]. Further, the result (in the experiment with Influenza A virus; with Influenza A virus (H1N1); in the experiment on Human respirovirus 3; in experiment [5]; in experiment [7]; with Human alphaherpesvirus 1) was inactive. The result (in experiment [8]; in the experiment with Sindbis virus; in the experiment with Feline coronavirus; in the experiment with Vaccinia virus; in the experiment with Punta Toro virus; in the experiment on Coxsackievirus B4 [10]) was inactive. Further, the result (in experiment [12]; with Human alphaherpesvirus 2; in the experiment with Coxsackievirus B4 [13]) was inactive. The inhibition entry in experiment [3] was “inactive”.

In the case of `CC(C(=O)N1CCCC1)c1cccc(C(OC(=O)N2CCCC2)c2ccccc2)c1` (stereo not drawn), the inhibition in experiment [1] worked out at 2.7%; in [2], 12.7%; in experiment [3], 16.4%; in experiment [4], 6.5%; in experiment [6] it was 2.6%; in [9] it was 5.7%. In experiment [11], the inhibition came out at 77.2%. The result (with Influenza A virus; with Influenza A virus (H1N1); with Human respirovirus 3; in experiment [5]; in experiment [7]; with Human alphaherpesvirus 1) was inactive. The outcome (in experiment [8]; in the experiment on Sindbis virus; in the experiment with Feline coronavirus; in the experiment on Vaccinia virus; in the experiment on Punta Toro virus; with Coxsackievirus B4 [10]) was inactive. Also, the outcome (in experiment [12]; in the experiment on Human alphaherpesvirus 2; in the experiment on Coxsackievirus B4 [13]) was inactive.

Regarding `CC(C(=O)NOCc1ccccc1)c1cccc(C(OC(=O)NOCc2ccccc2)c2ccccc2)c1` (stereo not drawn), the inhibition entry in experiment [1] and in [6] was “inactive” throughout. The outcome (in the experiment with Influenza A virus; in the experiment with Influenza A virus (H1N1); in the experiment on Human respirovirus 3; in experiment [5]; in experiment [7]; in the experiment with Human alphaherpesvirus 1) was inactive. Further, the outcome (in experiment [8]; in the experiment on Sindbis virus; in the experiment with Feline coronavirus; in the experiment on Vaccinia virus; in the experiment on Punta Toro virus; with Coxsackievirus B4 [10]) was inactive. Moreover, the result (in experiment [12]; in the experiment with Human alphaherpesvirus 2; in the experiment on Coxsackievirus B4 [13]) was inactive. Besides, the inhibition in experiment [2] was found to be 40.8%; in [3] it was 49.2%; in experiment [4] it was 5.6%; in experiment [9], 3.4%; in [11], 99.3%.

As to `Cc1c(C)c2c(c(C)c1O)CCC(C)(C(=O)O)O2` (stereo not drawn), the result (in the experiment with Influenza A virus; with Influenza A virus (H1N1); in the experiment with Human respirovirus 3; in experiment [5]; in [7]; in the experiment on Human alphaherpesvirus 1) was inactive. Moreover, the result (in [8]; in the experiment on Sindbis virus; in the experiment on Feline coronavirus; in the experiment with Vaccinia virus; in the experiment with Punta Toro virus; in the experiment with Coxsackievirus B4 [10]) was inactive. Besides, the outcome (in [12]; with Human alphaherpesvirus 2; in the experiment with Coxsackievirus B4 [13]) was inactive. Moreover, in experiment [11], the inhibition worked out at 63%.

Regarding `CC(Cc1ccc(O)c(O)c1)C(C)Cc1ccc(O)c(O)c1` (stereo not drawn), the inhibition in experiment [1] was 97%; in experiment [4] it was 83%; in experiment [6] it was 93%; in experiment [9], 81%. Besides, the outcome (in the experiment on Influenza A virus; with Influenza A virus (H1N1); with Human respirovirus 3; in experiment [5]; in experiment [7]; in the experiment on Human alphaherpesvirus 1) was inactive. The outcome (in experiment [8]; in the experiment on Sindbis virus; in the experiment with Feline coronavirus; in the experiment on Vaccinia virus; in the experiment with Punta Toro virus; in the experiment with Coxsackievirus B4 [10]) was inactive. In addition, the result (in [12]; in the experiment on Human alphaherpesvirus 2; in the experiment with Coxsackievirus B4 [13]) was inactive.

Usually inhibition stands for the drop in the measured response relative to a control, in per cent.
